Measurements from different studies.
Compare with care: the assays were run in different laboratories.
UGT2B7: UDP-glucuronosyltransferase 2B7 (UGT2B7, Homo sapiens, UniProt P16662)
KCNH2: Voltage-gated inwardly rectifying potassium channel KCNH2 (KCNH2, Homo sapiens, UniProt Q12809)

For `C=C1CC[C@@H]2[C@](C)(CO)[C@H](O)CC[C@@]2(C)[C@@H]1/C=C/C1=CCOC1=O`, the inhibition was 80% (UGT2B7; enzyme activity, inhibitor; 100 µM).
`CCc1cccc(C(=O)Nc2cc(C)nn2-c2nc(CC)cc(=O)[nH]2)c1` has an inhibition of 0% (KCNH2; ligand displacement, radioligand; 10 µM).
For `O=C(O)C(F)(F)C(F)(F)C(F)(F)C(F)(F)C(F)(F)C(F)(F)C(F)(F)F`, the Km was 149 µM (Solute carrier organic anion transporter family member 2B1 (SLCO2B1, Homo sapiens, UniProt O94956); transporter uptake, substrate; CHO; 1 min, pH 7.4).
For `COc1ccc(CCC2CCCC(CCc3ccc(OC)cc3)N2C[C@@H](O)CO)cc1` (stereo in doubt), the IC50 was about 70 nM (KCNH2; ion current, inhibitor, patch clamp).
`CN1CCN(Cc2ccc(NC(=O)c3cncc(C#Cc4cnc(N)c5ncccc45)c3)cc2C(F)(F)F)CC1` has an IC50 of over 30000 nM (KCNH2; ion current, inhibitor).
The inhibition of `O=c1ccc2ccccc2o1` is reported as -13.1% (KCNH2; ligand displacement, radioligand; 10 µM, cell membranes).
`CC(C)N1CCC[C@H]1CNC(=O)c1cn(C2CCCC2)c(=O)c2c1c1ccccc1n2C` gave an inhibition of 39% (KCNH2; ligand displacement, radioligand; 10 µM).
With `C=C1CCC2C(C)(CO)C(=O)CCC2(C)C1C=CC1=CCOC1=O` (stereo not drawn) the inhibition was 90% (UGT2B7; enzyme activity, inhibitor; 100 µM).
For `Clc1ccc2c(C3CCN(CCc4c[nH]c5ccccc45)CC3)c[nH]c2c1`, the inhibition was 99% (KCNH2; ligand displacement, radioligand; 10 µM).
